PubChem BioAssay
Activity calls are given as the source filed them.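 How the source made its calls, unless noted: active means GFP response above 150% of the DMSO level; inconclusive means fewer than 70 events counted for a yeast strain; inactive means the rest.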

Key:
[1] = hit retest on RPL19A-GFP reporter strain – cell-based, S. cerevisiae, flow cytometry, cherry picks, mother/daughter gates, confirmation (AID 2270;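 active means GFP response below 50% of the DMSO control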); conditions: 3 h, at 10 µM, stronger effect = lower value, 100 = same GFP as DMSO wells
[2] = yeast TOR pathway reporter LAP4-GFP change – cell-based, cherry picks, flow cytometry, mother/daughter gates, confirmation (AID 2271;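 active means GFP response above 150% of the DMSO control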;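 further: ratio of sample to DMSO plate mean so 100% equals DMSO level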); conditions: S. cerevisiae LAP4-GFP strain, 3 h, at 10 µM, stronger effect = higher value, 100 means same as DMSO control
In short: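 Material: Alexa 633-stained baker's yeast GFP-fusion strain; Compound dosing: single test-compound dose, 10 µM final; Incubation: 30 °C, 3 h compound incubation, rotating; Detection: HT flow cytometry, GFP fluorescence channel; Control set: positive rapamycin (400 ng/mL), negative DMSO.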

[3] = TOR pathway reporter MEP2-GFP, retest of hits – S. cerevisiae, flow cytometry GFP, cherry picks, confirmation (AID 2272;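 active means GFP response above 150% of the DMSO control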;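 further: ratio of well signal to plate DMSO mean so 100% equals DMSO level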); conditions: S. cerevisiae MEP2-GFP strain, 3 h, at 10 µM, stronger effect = higher value
[4] = yeast AGP1-GFP fluorescence change, single-dose – cell-based, flow cytometry, S. cerevisiae, cherry picks, confirmation (AID 2273);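 further: median GFP channel fluorescence over the whole cell population gate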; conditions: S. cerevisiae AGP1-GFP strain, 3 h, at 10 µM
[5] = TOR pathway CIT2 reporter hit retest – S. cerevisiae, GFP fusion, cherry picks, mother/daughter gates, confirmation (AID 2274); conditions: S. cerevisiae CIT2-GFP strain, flow cytometry, 3 h, at 10 µM, stronger effect = higher value
[6] = measured here: daughter cell gate
[7] = measured here: mother cell gate
[8] = measured here: daughter cell gate response
[9] = measured here: mother cell gate response

In the case of `Cc1cc(=O)n2c3c(sc2n1)C(=O)N(Cc1ccccc1)C3=O`, the GFP response vs DMSO [1] is reported as 94.3% (inactive), the GFP response vs DMSO [1, 6] is reported as 94.5% and the GFP response vs DMSO [1, 7] is reported as 94%. The GFP response relative to DMSO [2] was 152% (active), the GFP response relative to DMSO [2, 8] was 140% and the GFP response relative to DMSO [2, 9] was 161%. The GFP response vs DMSO [3] was 103% (inactive), the GFP response, % of DMSO [4] was 105% (inactive) and the GFP response, % of DMSO [5] was 81% (inactive). The GFP response, % of DMSO [5, 6] was 87.3% and the GFP response, % of DMSO [5, 7] was 74.8%.
With `CCOC(=O)CNc1c(-c2ccccc2)nc2ccc(Cl)cn12` the GFP response vs DMSO [1] was 96% (inactive), the GFP response vs DMSO [1, 6] was 97.8% and the GFP response vs DMSO [1, 7] was 96.4%. For the same compound, the GFP response relative to DMSO [2] was 109% (inactive), the GFP response relative to DMSO [2, 8] was 105% and the GFP response relative to DMSO [2, 9] was 114%. The GFP response vs DMSO [3] was 97.5% (inactive), the GFP response, % of DMSO [4] was 98% (inactive) and the GFP response, % of DMSO [5] was 95% (inactive). For the same compound, the GFP response, % of DMSO [5, 6] was 98.3% and the GFP response, % of DMSO [5, 7] was 93.3%.
In the case of `COc1cccc(C2CC(c3c(-c4ccccc4)c4cc(Cl)ccc4[nH]c3=O)=NN2S(C)(=O)=O)c1OC` (stereo not given), the GFP response vs DMSO [1] is reported as 94.3% (inactive), the GFP response vs DMSO [1, 6] is reported as 96.5% and the GFP response vs DMSO [1, 7] is reported as 95%. The GFP response relative to DMSO [2] was 100% (inactive), the GFP response relative to DMSO [2, 8] was 101% and the GFP response relative to DMSO [2, 9] was 99.5%. The GFP response vs DMSO [3] was 99.5% (inactive), the GFP response, % of DMSO [4] was 102% (inactive) and the GFP response, % of DMSO [5] was 101% (inactive). The GFP response, % of DMSO [5, 6] was 102% and the GFP response, % of DMSO [5, 7] was 98%.
With `O=[N+]([O-])c1cnc(Sc2ccncn2)s1` the GFP response vs DMSO [1] was 102% (inactive), the GFP response vs DMSO [1, 6] was 105% and the GFP response vs DMSO [1, 7] was 99.2%. The GFP response relative to DMSO [2] was 166% (active), the GFP response relative to DMSO [2, 8] was 148% and the GFP response relative to DMSO [2, 9] was 182%. For the same compound, the GFP response vs DMSO [3] was 141% (inactive), the GFP response, % of DMSO [4] was 111% (inactive) and the GFP response, % of DMSO [5] was 113% (inactive). It also gave a GFP response, % of DMSO [5, 6] of 124% and a GFP response, % of DMSO [5, 7] of 102%.
In the case of `N#Cc1ccc(Sc2ccccn2)c([N+](=O)[O-])c1`, the GFP response vs DMSO [1] is reported as 102% (inactive), the GFP response vs DMSO [1, 6] is reported as 101% and the GFP response vs DMSO [1, 7] is reported as 102%. The GFP response relative to DMSO [2] was 102% (inactive), the GFP response relative to DMSO [2, 8] was 105% and the GFP response relative to DMSO [2, 9] was 103%. The GFP response vs DMSO [3] was 102% (inactive), the GFP response, % of DMSO [4] was 97.8% (inactive) and the GFP response, % of DMSO [5] was 104% (inactive). It also gave a GFP response, % of DMSO [5, 6] of 99.7% and a GFP response, % of DMSO [5, 7] of 105%.
In the case of `Cc1cc(NC(=O)c2cccnc2Cl)ccc1NC(=O)c1cc2ccccc2o1`, the GFP response vs DMSO [1] is reported as 98% (inactive), the GFP response vs DMSO [1, 6] is reported as 97.1% and the GFP response vs DMSO [1, 7] is reported as 94.5%. For the same compound, the GFP response relative to DMSO [2] was 103% (inactive), the GFP response relative to DMSO [2, 8] was 101% and the GFP response relative to DMSO [2, 9] was 104%. The GFP response vs DMSO [3] was 105% (inactive), the GFP response, % of DMSO [4] was 98.8% (inactive) and the GFP response, % of DMSO [5] was 103% (inactive). It also gave a GFP response, % of DMSO [5, 6] of 97.4% and a GFP response, % of DMSO [5, 7] of 103%.
With `CCc1ccc(CNC(=O)CCC(=O)N2Cc3cccc(OC)c3Oc3ncccc32)cc1` the GFP response vs DMSO [1] was 99.2% (inactive), the GFP response vs DMSO [1, 6] was 98.8% and the GFP response vs DMSO [1, 7] was 99.9%. For the same compound, the GFP response relative to DMSO [2] was 94.4% (inactive), the GFP response relative to DMSO [2, 8] was 94.2% and the GFP response relative to DMSO [2, 9] was 95.2%. For the same compound, the GFP response vs DMSO [3] was 101% (inactive), the GFP response, % of DMSO [4] was 96.7% (inactive) and the GFP response, % of DMSO [5] was 102% (inactive). For the same compound, the GFP response, % of DMSO [5, 6] was 105% and the GFP response, % of DMSO [5, 7] was 94.4%.
With `COc1cccc2c1Oc1ncccc1N(C(=O)CCC(=O)NCc1ccccc1Cl)C2` the GFP response vs DMSO [1] was 95.6% (inactive), the GFP response vs DMSO [1, 6] was 97.9% and the GFP response vs DMSO [1, 7] was 95.8%. For the same compound, the GFP response relative to DMSO [2] was 97% (inactive), the GFP response relative to DMSO [2, 8] was 97.5% and the GFP response relative to DMSO [2, 9] was 96.2%. For the same compound, the GFP response vs DMSO [3] was 99% (inactive), the GFP response, % of DMSO [4] was 99.6% (inactive) and the GFP response, % of DMSO [5] was 103% (inactive). It also gave a GFP response, % of DMSO [5, 6] of 103% and a GFP response, % of DMSO [5, 7] of 103%.
For `CCCN1C(=O)c2cccc3c(N4CCCCC4)ccc(c23)C1=O`, the GFP response vs DMSO [1] was 98.7% (inactive), the GFP response vs DMSO [1, 6] was 99.8% and the GFP response vs DMSO [1, 7] was 98.2%. For the same compound, the GFP response relative to DMSO [2] was 98.9% (inactive), the GFP response relative to DMSO [2, 8] was 101% and the GFP response relative to DMSO [2, 9] was 99.5%. The GFP response vs DMSO [3] was 103% (inactive), the GFP response, % of DMSO [4] was 104% (inactive) and the GFP response, % of DMSO [5] was 103% (inactive). For the same compound, the GFP response, % of DMSO [5, 6] was 105% and the GFP response, % of DMSO [5, 7] was 103%.
For `Cc1ccccc1Sc1ncnc2onc(C)c12`, the GFP response vs DMSO [1] was 98.5% (inactive), the GFP response vs DMSO [1, 6] was 99% and the GFP response vs DMSO [1, 7] was 96.9%. The GFP response relative to DMSO [2] was 97.7% (inactive), the GFP response relative to DMSO [2, 8] was 96% and the GFP response relative to DMSO [2, 9] was 97.4%. For the same compound, the GFP response vs DMSO [3] was 106% (inactive), the GFP response, % of DMSO [4] was 104% (inactive) and the GFP response, % of DMSO [5] was 98.6% (inactive). It also gave a GFP response, % of DMSO [5, 6] of 101% and a GFP response, % of DMSO [5, 7] of 98.2%.
For `COc1ccc(-c2cc(C(F)(F)F)nc(N3CCOCC3)n2)cc1OC`, the GFP response vs DMSO [1] was 100% (inactive), the GFP response vs DMSO [1, 6] was 100% and the GFP response vs DMSO [1, 7] was 98.4%. For the same compound, the GFP response relative to DMSO [2] was 101% (inactive), the GFP response relative to DMSO [2, 8] was 101% and the GFP response relative to DMSO [2, 9] was 102%. The GFP response vs DMSO [3] was 126% (inactive), the GFP response, % of DMSO [4] was 99.5% (inactive) and the GFP response, % of DMSO [5] was 110% (inactive). For the same compound, the GFP response, % of DMSO [5, 6] was 114% and the GFP response, % of DMSO [5, 7] was 109%.
In the case of `Cc1nnc(NC(=O)c2ccc(S(=O)(=O)N3CCCCCC3)cc2)o1`, the GFP response vs DMSO [1] is reported as 99.4% (inactive), the GFP response vs DMSO [1, 6] is reported as 99.3% and the GFP response vs DMSO [1, 7] is reported as 100%. For the same compound, the GFP response relative to DMSO [2] was 97% (inactive), the GFP response relative to DMSO [2, 8] was 97.5% and the GFP response relative to DMSO [2, 9] was 97.3%. For the same compound, the GFP response vs DMSO [3] was 101% (inactive), the GFP response, % of DMSO [4] was 99% (inactive) and the GFP response, % of DMSO [5] was 100% (inactive). It also gave a GFP response, % of DMSO [5, 6] of 103% and a GFP response, % of DMSO [5, 7] of 96.8%.
In the case of `CCOc1ccccc1-c1noc(CCC(=O)Nc2cccnc2)n1`, the GFP response vs DMSO [1] is reported as 98.4% (inactive), the GFP response vs DMSO [1, 6] is reported as 99% and the GFP response vs DMSO [1, 7] is reported as 99.2%. For the same compound, the GFP response relative to DMSO [2] was 107% (inactive), the GFP response relative to DMSO [2, 8] was 105% and the GFP response relative to DMSO [2, 9] was 110%. For the same compound, the GFP response vs DMSO [3] was 111% (inactive), the GFP response, % of DMSO [4] was 106% (inactive) and the GFP response, % of DMSO [5] was 110% (inactive). For the same compound, the GFP response, % of DMSO [5, 6] was 108% and the GFP response, % of DMSO [5, 7] was 112%.
In the case of `O=S(=O)(c1ccccc1)c1ncc(C(F)(F)F)cc1O`, the GFP response vs DMSO [1] is reported as 96.5% (inactive), the GFP response vs DMSO [1, 6] is reported as 98.4% and the GFP response vs DMSO [1, 7] is reported as 94.8%. The GFP response relative to DMSO [2] was 97.7% (inactive), the GFP response relative to DMSO [2, 8] was 97.5% and the GFP response relative to DMSO [2, 9] was 99.5%. For the same compound, the GFP response vs DMSO [3] was 110% (inactive), the GFP response, % of DMSO [4] was 104% (inactive) and the GFP response, % of DMSO [5] was 101% (inactive). It also gave a GFP response, % of DMSO [5, 6] of 99.3% and a GFP response, % of DMSO [5, 7] of 102%.
For `O=C1[C@@H]2C3C=CC(O3)[C@@H]2C(=O)N1c1ccccc1`, the GFP response vs DMSO [1] was 101% (inactive), the GFP response vs DMSO [1, 6] was 102% and the GFP response vs DMSO [1, 7] was 100%. The GFP response relative to DMSO [2] was 107% (inactive), the GFP response relative to DMSO [2, 8] was 107% and the GFP response relative to DMSO [2, 9] was 109%. For the same compound, the GFP response vs DMSO [3] was 101% (inactive), the GFP response, % of DMSO [4] was 107% (inactive) and the GFP response, % of DMSO [5] was 100% (inactive). For the same compound, the GFP response, % of DMSO [5, 6] was 101% and the GFP response, % of DMSO [5, 7] was 100%.
